Test results: ChEMBL document CHEMBL6092224, “The Discovery and Preclinical Profile of ALG-000184, a Prodrug of the Potent Hepatitis B Virus Capsid Assembly Modulator ALG-001075” (J Med Chem, 2024)
Active and inactive are the calls of the source. The rule behind the calls is not given here.

Columns and labels:
[1] = Plasma protein binding in human at 2 uM incubated for 4 to 24 hrs by equilibrium dialysis method; type: ADME, cell-free; conditions: time 4-24 hrs, read-out: PPB (converted)
How it was run: (§1)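 Rapid equilibrium dialysis in mouse, rat, dog, monkey or human plasma for 4 or 24 h at 2 μM.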

[2] = Plasma protein binding in dog at 2 uM incubated for 4 to 24 hrs by equilibrium dialysis method; type: ADME, cell-free, Canis lupus familiaris; conditions: time 4-24 hrs, read-out: PPB (converted); how it was run: as §1
[3] = Prodrug conversion in Beagle dog assessed as formation of N-(3-cyano-4-fluorophenyl)-4-(2-((3-ethynyloxetan-3-yl)amino)-2-oxoacetyl)-1,3,5-trimethyl-1H-pyrrole-2-carboxamide metabolite at 6.3 mg/kg, po measured for 24 hrs; type: ADME, organism-based, Canis lupus familiaris; conditions: in vivo
How it was run: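 Single oral prodrug dose at molar equivalent of 30 mg/kg (rats) or […] of parent in 95% PEG 400/5% copovidone; whole blood collected into 4 volumes 75% MeOH/25% acetonitrile, centrifuged, parent quantified by LC-MS/MS; noncompartmental PK analysis.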

[4] = target: Broad substrate specificity ATP-binding cassette transporter ABCG2 (Homo sapiens, UniProt Q9UNQ0); assay: Inhibition of BCRP in human Caco-2 cells using estrone 3-sulfate as substrate; type: cell-based
Broad substrate specificity ATP-binding cassette transporter ABCG2, sequence (Q9UNQ0 whole entry): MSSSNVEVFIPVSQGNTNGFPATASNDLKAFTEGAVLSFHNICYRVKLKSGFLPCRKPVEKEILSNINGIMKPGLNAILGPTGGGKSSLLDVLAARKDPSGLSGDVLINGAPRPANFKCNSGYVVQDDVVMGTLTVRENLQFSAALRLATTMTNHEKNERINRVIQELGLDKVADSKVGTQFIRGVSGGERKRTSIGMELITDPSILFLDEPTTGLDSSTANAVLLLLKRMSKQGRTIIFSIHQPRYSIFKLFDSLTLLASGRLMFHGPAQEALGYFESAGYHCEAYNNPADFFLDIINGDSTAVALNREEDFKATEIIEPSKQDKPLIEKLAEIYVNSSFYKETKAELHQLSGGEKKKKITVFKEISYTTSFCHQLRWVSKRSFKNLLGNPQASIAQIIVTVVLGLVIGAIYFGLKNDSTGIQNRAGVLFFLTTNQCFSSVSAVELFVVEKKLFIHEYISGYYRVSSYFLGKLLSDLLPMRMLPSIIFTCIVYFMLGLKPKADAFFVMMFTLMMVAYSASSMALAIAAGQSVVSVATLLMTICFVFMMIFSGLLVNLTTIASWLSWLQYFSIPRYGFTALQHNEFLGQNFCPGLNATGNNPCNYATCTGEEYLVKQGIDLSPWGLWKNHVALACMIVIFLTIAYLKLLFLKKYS
How it was run: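 Inhibition of estrone 3-sulfate (5.00 μM) transport in Caco-2 cells was measured at eight concentrations (0.0229–50.0 μM or 0.0457–100 μM). Percent inhibition relative to vehicle control was used to calculate IC50.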

[5] = Half life in Beagle dog at 5 mg/kg, po by LC-MS/MS analysis; type: ADME, organism-based, Canis lupus familiaris; conditions: in vivo
How it was run: (§2)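 Single dose to fasted male C57BL6 mice, Sprague-Dawley rats, beagle dogs and cynomolgus monkeys, either IV at 1 mg/kg or PO as a solution at 5 mg/kg, in 80% PEG 400 in water. Plasma concentrations were measured by LC-MS/MS. PK parameters come from noncompartmental analysis using nominal doses and nominal sampling times.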

[6] = AUC (infinity) in Beagle dog at 5 mg/kg, po by LC-MS/MS analysis; type: ADME, organism-based, Canis lupus familiaris; conditions: in vivo; how it was run: as §2
[7] = Half life in Cynomolgous monkey at 5 mg/kg, po by LC-MS/MS analysis; type: ADME, organism-based, Macaca fascicularis; conditions: cynomolgus monkey, in vivo; how it was run: as §2
[8] = test system: Hepatitis B virus; assay: Antiviral activity against AAV-Hepatitis B virus infected in C57BL/6 mouse assessed as reduction in baseline HBV DNA production at 15 mg/kg, po bid for 56 days followed by induction of compound washout period measured after 7 days; type: functional; conditions: time 63 day
[9] = Plasma protein binding in dog at 1 uM incubated for 4 to 24 hrs by equilibrium dialysis method; type: ADME, cell-free, Canis lupus familiaris; conditions: time 4-24 hrs, read-out: PPB (converted)
How it was run: (§3)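 Rapid equilibrium dialysis in mouse, rat, dog, monkey or human plasma for 4 or 24 h; test concentrations 1, […].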

[10] = Tmax in C57BL/6J mouse at 5 mg/kg, po by LC-MS/MS analysis; type: ADME, organism-based; conditions: in vivo
How it was run: (§4)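 Fasted males (C57BL6 mice, Sprague−Dawley rats, beagle dogs, cynomolgus monkeys) given a single oral solution dose of 5 mg/kg in 80% PEG 400 in water. Plasma sampled over time, analysed by LC-MS/MS. Noncompartmental analysis used nominal doses and nominal sampling times.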

[11] = test system: Hepatitis B virus; assay: Antiviral activity against HBV infected in human primary hepatocyte cells assessed as decrease in HBsAg level pre-infected cells with virus followed by compound treatment for 3 days and subsequent replacement of medium with compound measured after 4 days by CLIA; type: functional, organism-based
[12] = Cmax in Sprague-Dawley rat at 5 mg/kg, po by LC-MS/MS analysis; type: ADME, organism-based; conditions: in vivo; how it was run: as §2
[13] = test system: Mus musculus; assay: Effect on HBeAg level in C57BL/6 mouse infected with AAV-Hepatitis B virus at 15 to 50 mg/kg, po qd for 56 days followed by induction of compound washout period for 14 days; type: functional, organism-based; conditions: dose 15-50 mg/kg, time 70.0 day
[14] = Plasma protein binding in rat at 1 uM incubated for 4 to 24 hrs by equilibrium dialysis method; type: ADME, cell-free; conditions: time 4-24 hrs, read-out: PPB (converted); how it was run: as §3
[15] = target: Organic anion transporter 1 (Homo sapiens); assay: Inhibition of OAT1 (unknown origin) transfected in HEK293 cells
[16] = Tmax in Beagle dog at 5 mg/kg, po by LC-MS/MS analysis; type: ADME, organism-based, Canis lupus familiaris; conditions: in vivo; how it was run: as §4
[17] = Oral bioavailability in Cynomolgous monkey at 5 mg/kg by LC-MS/MS analysis; type: ADME, organism-based, Macaca fascicularis; conditions: cynomolgus monkey, in vivo
How it was run: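 Fasted male C57BL6 mice, Sprague–Dawley rats, beagle dogs, cynomolgus monkeys; single IV dose 1 mg/kg or PO solution 5 mg/kg in 80% PEG 400 in water; plasma concentrations measured, noncompartmental analysis with nominal doses and times; F from PO vs IV AUC.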

[18] = AUC (infinity) in Sprague-Dawley rat at 5 mg/kg, po by LC-MS/MS analysis; type: ADME, organism-based; conditions: in vivo; how it was run: as §2
[19] = test system: Hepatitis B virus; assay: Antiviral activity against HBV infected in human primary hepatocyte cells assessed as decrease in HBV DNA production pre-infected cells with virus followed by compound treatment for 3 days and subsequent replacement of medium with compound measured after 4 days by qPCR analysis; type: functional, organism-based
How it was run: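 Primary human hepatocytes, 80,000/well, infected at MOI 100 in medium with 4% PEG, 2% DMSO, 10% FBS for 24 h, then washed. Compound from 2000 nM in 1/5 dilutions added on day 5 and refreshed on day 8. Medium collected on day 12; extracellular HBV DNA extracted and quantified by qPCR. n = 5 independent experiments.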

[20] = AUC (infinity) in C57BL/6J mouse at 5 mg/kg, po by LC-MS/MS analysis; type: ADME, organism-based; conditions: in vivo; how it was run: as §2
[21] = target: Cytochrome P450 3A4 (Homo sapiens, UniProt P08684); assay: Induction of CYP3A4 (unknown origin) in human hepatocytes upto 30 uM; type: ADME, cell-based, Hepatocyte
Cytochrome P450 3A4, sequence (P08684 whole entry): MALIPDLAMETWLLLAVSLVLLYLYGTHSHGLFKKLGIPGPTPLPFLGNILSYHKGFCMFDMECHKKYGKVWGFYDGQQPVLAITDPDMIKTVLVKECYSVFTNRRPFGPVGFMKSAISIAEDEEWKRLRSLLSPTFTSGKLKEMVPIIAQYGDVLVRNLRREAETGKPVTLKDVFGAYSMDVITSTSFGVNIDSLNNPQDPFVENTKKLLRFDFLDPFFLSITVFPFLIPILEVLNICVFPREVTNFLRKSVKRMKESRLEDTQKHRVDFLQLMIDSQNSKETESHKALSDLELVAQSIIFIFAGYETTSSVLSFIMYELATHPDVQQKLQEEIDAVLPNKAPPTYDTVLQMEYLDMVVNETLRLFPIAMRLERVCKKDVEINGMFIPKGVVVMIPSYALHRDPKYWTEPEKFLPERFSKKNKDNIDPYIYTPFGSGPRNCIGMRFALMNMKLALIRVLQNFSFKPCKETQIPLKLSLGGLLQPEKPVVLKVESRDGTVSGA

[22] = test system: Hepatitis B virus; assay: Antiviral activity against AAV-Hepatitis B virus infected in C57BL/6 mouse assessed as reduction in baseline HBV DNA production at 15 to 50 mg/kg, po qd for 56 days followed by induction of compound washout period measured after 7 days; type: functional, organism-based; conditions: dose 15-50 mg/kg, time 63.0 day
[23] = Toxicity in C57BL/6 mouse infected with AAV-Hepatitis B virus assessed as change in ALT level at 15 to 50 mg/kg, po qd for 56 days followed by induction of compound washout period for 14 days; type: organism-based; conditions: in vivo, 1680 h, dose 15-50 mg/kg, time 70 day
[24] = Clearance in Cynomolgous monkey at 1 mg/kg, iv by LC-MS/MS analysis; type: ADME, organism-based, Macaca fascicularis; conditions: cynomolgus monkey, in vivo; how it was run: as §2
[25] = test system: Hepatitis B virus; assay: Antiviral activity against HBV infected in human primary hepatocyte cells assessed as decrease in HBeAg level pre-infected cells with virus followed by compound treatment for 3 days and subsequent replacement of medium with compound measured after 4 days by CLIA; type: functional, organism-based
[26] = Cmax in Cynomolgous monkey at 5 mg/kg, po by LC-MS/MS analysis; type: ADME, organism-based, Macaca fascicularis; conditions: cynomolgus monkey, in vivo; how it was run: as §2
[27] = Metabolic stability in Cynomolgous monkey hepatocytes assessed as half life at 1 uM incubated upto 180 mins; conditions: cynomolgus monkey
[28] = Plasma protein binding in human at 1 uM incubated for 4 to 24 hrs by equilibrium dialysis method; type: ADME, cell-free; conditions: time 4-24 hrs, read-out: PPB (converted); how it was run: as §3

With C#CC1(N(COP(=O)([O-])[O-])C(=O)C(=O)c2c(C)c(C(=O)Nc3ccc(F)c(C#N)c3)n(C)c2C)COC1.[Na+].[Na+] as the compound, how does the fraction unbound at 2 µM [1] read?
The fraction unbound at 2 µM was 0.11.

What about the fraction unbound at 2 µM [2] of the same compound?
The fraction unbound at 2 µM was 0.179.

What about the Drug metabolism [3] of the same compound?
The Drug metabolism was “metabolite_detected”.

Which IC50 [4] does the source give for C#CC1(NC(=O)C(=O)c2c(C)c(C(=O)Nc3ccc(F)c(C#N)c3)n(C)c2C)COC1 here?
Its IC50 is over 11800 nM.

What about the half-life [5] of the same compound?
Its half-life is 7.83 h.

And the AUC(0-inf) [6]?
The AUC(0-inf) was 24500 ng·h/mL.

What about the half-life [7] of the same compound?
Its half-life is 14.4 h.

And the Activity [8]?
Its Activity is -2.16 log10IU/ml.

And the fraction unbound at 1 µM [9]?
Its fraction unbound at 1 µM is 0.286.

And the Tmax [10]?
Its Tmax is 1 h.

And the EC50 [11]?
The EC50 was 70 nM.

And the Cmax [12]?
The Cmax was 1830 ng/mL.

What about the Activity [13] of the same compound?
The Activity was “inactive”.

And the fraction unbound at 1 µM [14]?
The fraction unbound at 1 µM was 0.211.

What about the IC50 [15] of the same compound?
Its IC50 is over 11800 nM.

What about the Tmax [16] of the same compound?
Its Tmax is 2.17 h.

And the bioavailability [17]?
Its bioavailability is 19.6%.

And the AUC(0-inf) [18]?
Its AUC(0-inf) is 8720 ng·h/mL.

And the EC50 [19]?
Its EC50 is 1.98 nM.

And the AUC(0-inf) [20]?
Its AUC(0-inf) is 7990 ng·h/mL.

What about the Activity [21] of the same compound?
Its Activity is “Not_active”.

And the Activity [22]?
The Activity was “inactive”.

What about the Activity [23] of the same compound?
The Activity was “Non-toxic”.

What about the clearance [24] of the same compound?
The clearance was 7.89 mL/min/kg.

What about the EC50 [25] of the same compound?
Its EC50 is 10.5 nM.

And the Cmax [26]?
Its Cmax is 490 ng/mL.

And the half-life at 1 µM [27]?
Its half-life at 1 µM is over 6 h.

What about the fraction unbound at 1 µM [28] of the same compound?
Its fraction unbound at 1 µM is 0.191.
